From ChEMBL document CHEMBL4732044, “Discovery of a promising agent IQZ23 for the treatment of obesity and related metabolic disorders” (Eur J Med Chem, 2020)
Active and inactive are the calls of the source. The rule behind the calls is not given here.

Columns and labels:
Mus musculus = assay: Antiobesity activity in high fat diet-induced obese C57BL/6J mouse model assessed as decrease in body weight at 50 mg/kg, ip administered for every other days for 5 weeks; format: functional; set-up: scale not given: the % may be the effect or the level left
C2C12 [1] = assay: Activation of AMPK pathway in mouse C2C12 cells assessed as increase in glucose uptake at 1 mM after 6 hrs by 2-NBDG/Hoechst 33342 staining based Confocal microscopic method; format: cell-based; settings: filed as activator
Procedure, shortened: (§1)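 C2C12 myoblasts kept in DMEM with 10% FBS and 1% penicillin/streptomycin at 37 °C under 5% CO2.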

C2C12 [2] = assay: Activation of AMPK pathway in mouse C2C12 cells assessed as increase in glucose uptake at 1 mM after 6 hrs in presence of insulin by 2-NBDG/Hoechst 33342 staining based Confocal microscopic method; format: cell-based; settings: filed as activator; procedure, shortened: as §1
3T3-L1 [3] = assay: Inhibition of mouse 3T3-L1 cells adipocyte differentiation assessed as reduction in adipogenic cocktail-induced C/EBPdelta mRNA expression at 1 mM after 24 hrs by RT-qPCR analysis; format: functional, cell-based
Procedure, shortened: (§2)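 Confluent 3T3-L1 preadipocytes received differentiation cocktail (0.5 mM IBMX, 100 ng/mL dexamethasone, 2 µg/mL insulin) with compound (0.01–1 µM; metformin 1 mM) for 24 h. mRNA was measured by SYBR Green RT-qPCR (30 cycles), normalized to β-actin, with the differentiated control set to 1. N = 4 independent experiments.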

3T3-L1 [4] = assay: Activation of AMPK pathway in adipogenic cocktail-induced mouse 3T3-L1 cells assessed as increase in phosphorylation AMPKalpha at Thr172 residue after 24 hrs by Western blot analysis; format: cell-based; settings: filed as activator
Procedure, shortened: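 Confluent 3T3-L1 pre-adipocytes exposed to adipogenic cocktail for 24 h with or without compound (0, 0.01, 0.1, 1 µM); DMSO vehicle. Lysates analysed by SDS-PAGE/Western blot for pAMPKα (Thr-172), normalized to actin, Ctrl set as 1. N = 4 independent experiments.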

3T3-L1 [5] = assay: Inhibition of mouse 3T3-L1 cells adipocyte differentiation assessed as reduction in adipogenic cocktail-induced C/EBPalpha mRNA expression at 1 mM after 24 hrs by RT-qPCR analysis; format: functional, cell-based; procedure, shortened: as §2
3T3-L1 [6] = assay: Inhibition of mouse 3T3-L1 cells adipocyte differentiation assessed as reduction in adipogenic cocktail-induced ACC protein expression after 6 days by Western blot analysis; format: functional, cell-based; settings: time 6.0 day
Procedure, shortened: (§3)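 3T3-L1 preadipocytes were differentiated with cocktail for 3 days, then insulin medium for 3 days, with compound (0.3 or 1 µM) present throughout. Cells were harvested on day 6 and proteins measured by Western blot, with densitometry normalized to actin.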

3T3-L1 [7] = assay: Lipid lowering activity in mouse 3T3-L1 cells assessed as reduction in adipogenic cocktail-induced triglyceride levels […] incubated for 6 days by GPO-POD assay relative to control; format: functional; set-up: scale not given: the % may be the effect or the level left; settings: time 6 day
3T3-L1 [8] = assay: Inhibition of mouse 3T3-L1 cells adipocyte differentiation assessed as reduction in adipogenic cocktail-induced SREBP-1c protein expression after 24 hrs by Western blot analysis; format: functional, cell-based
Procedure, shortened: (§4)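 3T3-L1 preadipocytes were exposed to adipogenic cocktail with compound (0.3 or 1 µM) and harvested on day 1. Lysates were resolved by SDS-PAGE, immunoblotted (primary antibody overnight at 4 °C, HRP secondary) and quantified by densitometry normalized to actin.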

3T3-L1 [9] = assay: Inhibition of mouse 3T3-L1 cells adipocyte differentiation assessed as reduction in adipogenic cocktail-induced C/EBPalpha protein expression after 24 hrs by Western blot analysis; format: functional, cell-based; procedure, shortened: as §4
3T3-L1 [10] = assay: Inhibition of mouse 3T3-L1 cells adipocyte differentiation assessed as reduction in adipogenic cocktail-induced SCD1 protein expression after 6 days by Western blot analysis; format: functional, cell-based; settings: time 6.0 day; procedure, shortened: as §3
3T3-L1 [11] = assay: Inhibition of mouse 3T3-L1 cells adipocyte differentiation assessed as reduction in adipogenic cocktail-induced FAS protein expression after 6 days by Western blot analysis; format: functional, cell-based; settings: time 6.0 day; procedure, shortened: as §3
3T3-L1 [12] = assay: Inhibition of mouse 3T3-L1 cells adipocyte differentiation assessed as reduction in adipogenic cocktail-induced PPARgamma mRNA expression at 1 mM after 24 hrs by RT-qPCR analysis; format: functional, cell-based; procedure, shortened: as §2
3T3-L1 [13] = assay: Inhibition of mouse 3T3-L1 cells adipocyte differentiation assessed as reduction in adipogenic cocktail-induced C/EBPbeta mRNA expression at 1 mM after 24 hrs by RT-qPCR analysis; format: functional, cell-based; procedure, shortened: as §2
3T3-L1 [14] = assay: Inhibition of mouse 3T3-L1 cells adipocyte differentiation assessed as reduction in adipogenic cocktail-induced PPARgamma protein expression after 24 hrs by Western blot analysis; format: functional, cell-based; procedure, shortened: as §4

SMILES: O=Cc1c(-c2nc3ccccc3c(=O)[nH]2)[nH]c2ccccc12
- Activity (Mus musculus): 14.6%

SMILES: CN(C)C(=N)NC(=N)N [METFORMIN]
- Activity (C2C12 [1]): Active
- Activity (C2C12 [2]): Active
- inhibition (3T3-L1 [3]): Active
- Activity (3T3-L1 [4]): Active
- inhibition (3T3-L1 [5]): Active
- inhibition (3T3-L1 [6]): Active
- Activity (3T3-L1 [7]): 60.3%
- inhibition (3T3-L1 [8]): Active
- inhibition (3T3-L1 [9]): Active
- inhibition (3T3-L1 [10]): Active
- inhibition (3T3-L1 [11]): Active
- inhibition (3T3-L1 [12]): Active
- inhibition (3T3-L1 [13]): Active
- inhibition (3T3-L1 [14]): Active
